Laboratory results published in ChEMBL document CHEMBL2407016 (J Med Chem, 2013).
Active and inactive are the calls of the source. The calls are words filed in the database; no cut-off is given here.

Assays:
[1] = system: Mycobacterium tuberculosis; test: Antibacterial activity against Mycobacterium tuberculosis H37Rv assessed as growth inhibition by Alamar blue assay; format: functional, organism-based
[2] = system: Plasmodium falciparum; test: Antimalarial activity against Plasmodium falciparum 3D7 assessed as parasite growth inhibition after 18 hrs by SYBR Green-1 staining-based fluorescence assay; format: functional, organism-based; conditions: 3D7, 18 h
[3] = biological target: T1, 1-deoxy-D-xylulose 5-phosphate reductoisomerase (Mycobacterium tuberculosis) (UniProt P9WNS1); test: Inhibition of Mycobacterium tuberculosis DXR using DXP as substrate at 100 uM measured every 5 secs for 250 secs in presence of NADPH relative to control
T1 sequence (whole entry): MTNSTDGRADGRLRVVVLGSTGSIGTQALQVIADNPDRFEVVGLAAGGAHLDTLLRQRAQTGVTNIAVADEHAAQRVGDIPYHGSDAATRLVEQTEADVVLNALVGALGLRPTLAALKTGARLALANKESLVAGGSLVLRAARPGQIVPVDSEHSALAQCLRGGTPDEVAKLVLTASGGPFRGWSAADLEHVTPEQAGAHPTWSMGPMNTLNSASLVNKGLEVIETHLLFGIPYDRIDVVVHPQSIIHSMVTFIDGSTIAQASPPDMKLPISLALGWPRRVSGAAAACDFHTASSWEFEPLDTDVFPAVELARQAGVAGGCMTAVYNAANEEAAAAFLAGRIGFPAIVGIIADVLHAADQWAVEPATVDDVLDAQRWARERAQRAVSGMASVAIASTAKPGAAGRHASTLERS

[4] = biological target: T2, 1-deoxy-D-xylulose 5-phosphate reductoisomerase (Mycobacterium tuberculosis, UniProt P9WNS1); test: Inhibition of Mycobacterium tuberculosis DXR using DXP as substrate measured every 5 secs for 250 secs in presence of NADPH
T2 sequence (P9WNS1 whole entry): T1 sequence (whole entry)
How it was run: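 MtDXR activity assay run with NADPH cofactor at 200 μM; IC50 taken from inhibition of enzyme activity.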

[5] = Inhibition of Plasmodium falciparum DXR using DXP as substrate measured every 5 secs for 250 secs in presence of NADPH
[6] = Inhibition of Escherichia coli DXR using DXP as substrate measured every 5 secs for 250 secs in presence of NADPH
[7] = biological target: T2, 1-deoxy-D-xylulose 5-phosphate reductoisomerase; test: Binding affinity to Mycobacterium tuberculosis DXR assessed as dissociation constant by spectrofluorimetric analysis in presence of NADPH and MnCl2
How it was run: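 Purified MtDXR; binding followed by direct fluorescence from changes in the environment of the protein's six tryptophan residues.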

| SMILES | growth inhibition (GI) [1] | IC50 [2] [nM] | inhibition [3] [%] | IC50 [4] [nM] | IC50 [5] [nM] | IC50 [6] [nM] | Kd [7] [nM] |
| --- | --- | --- | --- | --- | --- | --- | --- |
| O=C(c1ccccc1-c1ccccc1)N(O)CCC(c1ccc(Cl)c(Cl)c1)P(=O)(O)O (stereo not given) | inactive | > 10000 | 60 | 21000 | – | – | – |
| NC(=O)c1cncc(C(=O)N(O)CCCP(=O)(O)O)c1 | – | – | – | 3600 | – | – | – |
| CC(=O)N(O)CCCP(=O)(O)O [FR-900098] | – | – | – | – | 18 | 51 | – |
| O=C(c1ccco1)N(O)CCCP(=O)(O)O | – | – | – | 48700 | – | – | – |
| O=C(c1ccccc1C(F)(F)F)N(O)CCC(c1ccc(Cl)c(Cl)c1)P(=O)(O)O (stereo not given) | inactive | – | 70 | 9000 | – | – | – |
| O=C(c1ccccc1)N(O)CCC(c1ccc(Cl)c(Cl)c1)P(=O)(O)O (stereo not given) | inactive | 40 | 100 | 320 | – | – | 210 |
| O=CN(O)CCC(c1ccc(Cl)c(Cl)c1)P(=O)(O)O (stereo not given) | – | – | – | – | – | – | 120 |
| O=C(NCC(=O)N(O)CCCP(=O)(O)O)C1CC1 | – | – | – | > 200000 | 3300 | 7100 | – |
| C[C@@H]1CC[C@H]2[C@@H](C)C(=O)O[C@@H]3O[C@@]4(C)CC[C@@H]1[C@]32OO4 [ARTEMISININ] | – | 5 | – | – | – | – | – |
| O=C(C1CC1)N(O)CCCP(=O)(O)O | – | – | – | 156000 | – | 4440 | – |
| CC(=O)Oc1cccc(C(=O)N(O)CCC(c2ccc(Cl)c(Cl)c2)P(=O)(O)O)c1 (stereo not given) | inactive | 3900 | 30 | > 100000 | – | – | – |
| O=C(c1ccccc1Cn1cncn1)N(O)CCC(c1ccc(Cl)c(Cl)c1)P(=O)(O)O (stereo not given) | inactive | > 10000 | 70 | 13000 | – | – | 40 |
| O=C(CCCOc1ccccc1)NCC(=O)N(O)CCCP(=O)(O)O | – | – | – | > 200000 | 400 | 1000 | – |
| O=C(c1ccccc1Nc1cccc(C(F)(F)F)c1)N(O)CCC(c1ccc(Cl)c(Cl)c1)P(=O)(O)O (stereo not given) | inactive | > 10000 | 80 | 19000 | – | – | 90 |
| O=C(c1ccccc1OC(F)(F)F)N(O)CCC(c1ccc(Cl)c(Cl)c1)P(=O)(O)O (stereo not given) | inactive | > 10000 | 90 | 8000 | – | – | 90 |
| CCC(=O)N(O)CCCP(=O)(O)O | – | – | – | 27200 | – | – | – |
| O=C(Cc1ccccc1)N(O)CCCP(=O)(O)O | – | – | – | 67700 | – | 13000 | 320 |
| CC(=O)N(O)CCC(c1ccc(Cl)c(Cl)c1)P(=O)(O)O (stereo not given) | – | – | – | – | – | – | 360 |
| O=CN(O)CCCP(=O)(O)O [FOSMIDOMYCIN] | – | – | – | – | 32 | 50 | – |
| Cc1ccccc1C(=O)N(O)CCC(c1ccc(Cl)c(Cl)c1)P(=O)(O)O (stereo not given) | inactive | > 10000 | 95 | 830 | – | – | – |
| O=C(c1cccc(Cn2cncn2)c1)N(O)CCC(c1ccc(Cl)c(Cl)c1)P(=O)(O)O (stereo not given) | inactive | 390 | 90 | 140 | – | – | 170 |
| O=C(c1cccnc1)N(O)CCCP(=O)(O)O | – | – | – | 1600 | – | – | – |
| O=C(c1ccc(Cn2cncn2)cc1)N(O)CCC(c1ccc(Cl)c(Cl)c1)P(=O)(O)O (stereo not given) | inactive | 190 | 80 | 1200 | – | – | 200 |
| O=C(c1ccc2ccccc2c1)N(O)CCCP(=O)(O)O | – | – | – | 2000 | – | – | – |
| O=C(c1ccccc1Cc1cccs1)N(O)CCC(c1ccc(Cl)c(Cl)c1)P(=O)(O)O (stereo not given) | inactive | > 10000 | 90 | 7000 | – | – | – |
| O=C(c1ccccc1)N(O)CCCP(=O)(O)O | – | – | – | 2000 | 61 | 130 | – |
